Values joined by “and” are separate entries in the source; they are usually repeats but may differ in a detail not shown here. Equal entries are not always repeated.
Tests used:
[1] = test system: KB; experiment: Cytotoxicity against KB cells after a 3 day incubation; assay type: functional, Homo sapiens; details: read-out: ID50 (the source's name)
In short: (§1)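 KB cells (parental ATCC line and resistant variants) exposed to drug at five concentrations […] for 3 days. ID50 is the concentration giving 50% reduction in cell number, derived from the degree of inhibition at the five concentrations.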

[2] = test system: Tumor Cell line; experiment: Drug molar concentration required to inhibit 50% of human tumor cell growth; assay type: functional
In short: (§2)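 NCI panel of 54 human tumor lines from eight cancer types, mostly seeded at 20 000 cells/well. Cells were preincubated 24 h without drug, then exposed to five 10-fold dilutions for 48 h, fixed and stained with sulforhodamine B, and read spectrophotometrically. Versus control, GI50 (50% growth inhibition), TGI (0% growth) and LC50 (−50% growth) were calculated; mean graph midpoints average all lines.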

[3] = test system: Tumor Cell line; experiment: Drug concentration required to inhibit total cell growth; assay type: functional, Homo sapiens; details: read-out: Log TGI (converted); in short: as §2
[4] = test system: Tumor Cell line; experiment: Drug concentration required to cause 50% cell death; assay type: functional, Homo sapiens; details: Homo sapiens, Tumor Cell line
In short: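 NCI in vitro panel of 54 human tumor cell lines from eight cancer types, mostly seeded at 20 000 cells/well and preincubated 24 h without drug. Five 10-fold dilutions were then added for a further 48 h. Cells were fixed in situ and stained with sulforhodamine B, and bound dye was read spectrophotometrically. LC50 (−50% growth versus control) was taken from five-point dose-response curves and reported as the log10 mean-graph midpoint across lines.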

[5] = test system: Nucleic Acid; experiment: Percentage inhibition of cellular protein-DNA complex formation; assay type: functional; details: Homo sapiens
[6] = target: DNA topoisomerase II (Homo sapiens) (UniProt P11388+Q02880); experiment: 50% inhibition of human DNA topoisomerase II; assay type: protein assay
[7] = test system: KB; experiment: Inhibitory dose value is the concentration which affords 50% reduction in the number of KB ATCC cells; assay type: functional; details: Homo sapiens, read-out: ID50 (the source's name); in short: as §1
[8] = test system: KB; experiment: 50% reduction in the number of KB 7D (topoisomerase II, aMDR) resistant variant; assay type: functional, Homo sapiens; details: read-out: ID50 (the source's name); in short: as §1
[9] = test system: KB; experiment: 50% reduction in the number of KB V20C resistant variant; assay type: functional, Homo sapiens; details: read-out: ID50 (the source's name); in short: as §1

Compound | GI50 ([2]; Homo sapiens, Tumor Cell line) | TGI ([3]; Homo sapiens, Tumor Cell line) | IC50 [1] | Complex formation [5] | ID50 [6] | other results
COc1cc([C@@H]2c3cc4c(cc3[C@@H](NCCN3CCOCC3)[C@H]3COC(=O)[C@H]23)OCO4)cc(OC)c1O [listing 1 of 2 here] | 2.45 µM | 10 µM |  |  |  | IC50 ([1]; Homo sapiens, KB, 72 h): 4 µM
CCOC(=O)N1CCC(N[C@@H]2c3cc4c(cc3[C@@H](c3cc(OC)c(O)c(OC)c3)[C@H]3C(=O)OC[C@@H]32)OCO4)CC1 [listing 1 of 2 here] |  |  | 1.13 µM |  |  | GI50 [2]: 1.78 µM; TGI [3]: 8.13 µM
COc1cc([C@@H]2c3cc4c(cc3[C@@H](NCCCN(C)C)[C@H]3COC(=O)[C@H]23)OCO4)cc(OC)c1O [listing 1 of 2 here] | 0.55 µM | 2.82 µM | 1.15 µM |  |  | LC50 [4]: 13.5 µM
COc1cc([C@@H]2c3cc4c(cc3[C@@H](NCCN3CCOCC3)[C@H]3COC(=O)[C@H]23)OCO4)cc(OC)c1O [listing 2 of 2 here] |  |  | 2 µM |  |  | GI50 [2]: 1.82 µM; TGI [3]: 11.5 µM
COc1cc([C@@H]2c3cc4c(cc3[C@@H](NCCN(C)C)[C@H]3COC(=O)[C@H]23)OCO4)cc(OC)c1O [listing 1 of 2 here] |  |  |  | 203% and 183% | 25 µM | 
CCOC(=O)CC[C@H](NC(=O)c1ccc(N[C@@H]2c3cc4c(cc3[C@@H](c3cc(OC)c(O)c(OC)c3)[C@H]3C(=O)OC[C@@H]32)OCO4)cc1)C(=O)OCC | 0.0501 µM | 0.339 µM |  | 83% | 100 µM | IC50 ([1]; Homo sapiens, KB, 72 h): < 0.4 µM; LC50 [4]: 2.88 µM
CCOC(=O)N1CCC(N[C@@H]2c3cc4c(cc3[C@@H](c3cc(OC)c(O)c(OC)c3)[C@H]3C(=O)OC[C@@H]32)OCO4)CC1 [listing 2 of 2 here] |  |  |  |  | 25 µM | 
COc1cc([C@@H]2c3cc4c(cc3[C@@H](Nc3ccc(C(=O)O)cc3)[C@H]3COC(=O)[C@H]23)OCO4)cc(OC)c1O |  |  |  | > 6.9% and 1.9% | > 100 µM | 
COc1cc([C@@H]2c3cc4c(cc3[C@@H](NC3CCN(Cc5ccccc5)CC3)[C@H]3COC(=O)[C@H]23)OCO4)cc(OC)c1O |  |  | 0.027 µM |  |  | IC50 [7]: 0.027 µM; GI50 [2]: 0.174 µM; TGI [3]: 1.48 µM; IC50 [8]: 0.05 µM; IC50 [9]: 0.026 µM
COc1cc([C@@H]2c3cc4c(cc3[C@@H](NCCN(C)C)[C@H]3COC(=O)[C@H]23)OCO4)cc(OC)c1O [listing 2 of 2 here] | 0.263 µM | 2.51 µM |  |  |  | LC50 [4]: 21.9 µM
COc1cc([C@@H]2c3cc4c(cc3[C@@H](NCCCN(C)C)[C@H]3COC(=O)[C@H]23)OCO4)cc(OC)c1O [listing 2 of 2 here] |  |  |  | 179% and 186% | 25 µM | 
